Measurements as given in ChEMBL document CHEMBL4028818, “Tricyclic 4,4-dimethyl-3,4-dihydrochromeno[3,4-d]imidazole derivatives as microsomal prostaglandin E2 synthase-1 (mPGES-1) inhibitors: SAR and in vivo efficacy in hyperalgesia pain model” (Bioorg Med Chem Lett, 2017).

Key:
[1] = Half life in Sprague-Dawley rat at 10 mg/kg, po; format: ADME, organism-based; details: in vivo
How it was run: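 Male Sprague-Dawley rats were dosed orally as a 0.5% methylcellulose suspension. Cmax, AUC0-24, Tmax, T1/2 and %F were determined. Values are mean ± SD, n = 3.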

[2] = Drug uptake in CSF of Dunkin Hartley guinea pig model of LPS-induced thermal hyperalgesia pain at 100 mg/kg, po qd measured 7 hrs post dose by LC/MS/MS analysis; format: ADME, organism-based, Cavia porcellus, Cerebrospinal fluid; details: read-out: Drug uptake
How it was run: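 In the guinea pig LPS thermal hyperalgesia model, plasma and CSF drug levels were measured at the pharmacodynamic time point after oral dosing. Concentrations are means of n = 8 animals per dose group.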

CYP1A2 = target: T1, CYP1A2 (Homo sapiens, UniProt P05177); experiment: (§1) Inhibition of CYP1A2 in human liver microsomes at 10 uM measured after 20 mins in presence of NADPH by LC/MS/MS analysis relative to control; format: ADME; details: liver microsomes
T1 sequence (P05177 whole entry): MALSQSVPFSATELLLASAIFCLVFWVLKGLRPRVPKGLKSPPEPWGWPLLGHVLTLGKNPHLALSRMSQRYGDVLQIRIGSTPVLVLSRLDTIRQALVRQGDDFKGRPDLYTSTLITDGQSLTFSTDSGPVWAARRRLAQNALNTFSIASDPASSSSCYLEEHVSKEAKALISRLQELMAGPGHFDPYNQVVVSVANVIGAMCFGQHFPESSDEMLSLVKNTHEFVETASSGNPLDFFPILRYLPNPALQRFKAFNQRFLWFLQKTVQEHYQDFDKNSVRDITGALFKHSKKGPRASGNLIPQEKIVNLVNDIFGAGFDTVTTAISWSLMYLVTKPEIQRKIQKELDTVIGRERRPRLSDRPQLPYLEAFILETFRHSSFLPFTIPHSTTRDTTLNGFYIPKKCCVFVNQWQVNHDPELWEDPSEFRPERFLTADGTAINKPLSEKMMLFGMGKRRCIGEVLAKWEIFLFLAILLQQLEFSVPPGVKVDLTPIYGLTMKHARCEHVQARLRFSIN
How it was run: (§2)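 CYP isoforms 1A2, 2D6, 3A4, 2C9 and 2C19 were tested at 1 and 10 µM. Results are % inhibition compared with a no-inhibitor control, run in triplicate.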

[3] = target: Prostaglandin G/H synthase 1 (Homo sapiens, UniProt P23219); experiment: Inhibition of COX1 in human U937 cells assessed as decrease in PGE2 release using arachidonic acid as substrate preincubated for 15 mins followed by arachidonic acid addition measured after 5 mins; format: cell-based
Cytochrome P450 1A2 [4] = target: T2, Cytochrome P450 1A2 (Homo sapiens, UniProt P05177); experiment: Inhibition of CYP1A2 in human liver microsomes at 1 uM measured after 20 mins in presence of NADPH by LC/MS/MS analysis; format: ADME; how it was run: as §2
T2 sequence (P05177 whole entry): T1 sequence (P05177 whole entry)

CYP2D6 = CYP2D6 (Homo sapiens, UniProt P10635); experiment: (§3) Inhibition of CYP2D6 in human liver microsomes at 10 uM measured after 20 mins in presence of NADPH by LC/MS/MS analysis relative to control; format: ADME; details: liver microsomes; how it was run: as §2
Prostaglandin E synthase = target: T3, Prostaglandin E synthase (Homo sapiens, UniProt O14684); experiment: Inhibition of mPGES-1 in human A549 cells assessed as decrease in IL1beta induced PGE2 release preincubated for 30 mins followed by IL-1beta addition after 16 to 20 hrs by HTRF method; format: cell-based
T3 sequence (O14684 whole entry): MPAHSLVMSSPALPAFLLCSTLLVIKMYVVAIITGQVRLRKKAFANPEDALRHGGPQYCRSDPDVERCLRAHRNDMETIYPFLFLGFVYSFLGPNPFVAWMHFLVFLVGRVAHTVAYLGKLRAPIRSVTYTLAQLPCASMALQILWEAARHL

[5] = target: T4, Prostaglandin E synthase (Homo sapiens) (UniProt O14684); experiment: Inhibition of recombinant human mPGES-1 expressed in CHO cells assessed as reduction in PGE2 formation at 10 uM using PGH2 a substrate preincubated for 10 mins followed by substrate addition measured after 1 min relative to control; format: cell-based
T4 sequence (whole entry): T3 sequence (O14684 whole entry)
How it was run: (§4)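 mPGES-1 enzyme inhibition. % inhibition values are means of two experiments in duplicate. IC50 values were derived from graphs of at least two experiments in duplicate.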

COX2 [6] = target: T5, COX2 (Homo sapiens, UniProt P35354); experiment: Inhibition of recombinant human N-terminal His-tagged COX2 expressed in baculovirus infected Sf21 insect cells assessed as decrease in PGE2 release at 1 uM using arachidonic acid as substrate preincubated for 15 mins followed by arachidonic acid addition measured after 5 mins relative to control; details: probe arachidonic acid
T5 sequence (P35354 whole entry): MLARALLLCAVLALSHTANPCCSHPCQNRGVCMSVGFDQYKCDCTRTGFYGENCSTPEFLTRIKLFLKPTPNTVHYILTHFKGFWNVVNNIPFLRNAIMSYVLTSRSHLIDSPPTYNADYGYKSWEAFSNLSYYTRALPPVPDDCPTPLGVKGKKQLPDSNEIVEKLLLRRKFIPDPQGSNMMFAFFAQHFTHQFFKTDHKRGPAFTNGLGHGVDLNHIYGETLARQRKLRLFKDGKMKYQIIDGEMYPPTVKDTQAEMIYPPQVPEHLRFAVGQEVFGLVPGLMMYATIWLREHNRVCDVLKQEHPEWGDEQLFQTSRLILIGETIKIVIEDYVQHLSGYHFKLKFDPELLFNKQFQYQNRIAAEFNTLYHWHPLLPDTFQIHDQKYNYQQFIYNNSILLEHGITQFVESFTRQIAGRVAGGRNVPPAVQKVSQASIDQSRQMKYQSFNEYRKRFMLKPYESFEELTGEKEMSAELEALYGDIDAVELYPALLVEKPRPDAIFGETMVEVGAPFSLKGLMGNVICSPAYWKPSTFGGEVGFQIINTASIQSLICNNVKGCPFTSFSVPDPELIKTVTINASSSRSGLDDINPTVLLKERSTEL

COX2 [7] = target: T5, COX2; experiment: Inhibition of recombinant human N-terminal His-tagged COX2 expressed in baculovirus infected Sf21 insect cells assessed as decrease in PGE2 release at 10 uM using arachidonic acid as substrate preincubated for 15 mins followed by arachidonic acid addition measured after 5 mins relative to control; details: probe arachidonic acid
Cytochrome P450 1A2 [8] = target: T2, Cytochrome P450 1A2; experiment: as §1; format: ADME; details: microsomes, 20 min, 10 µM; how it was run: as §2
[9] = Tmax in Guinea pig at 100 mg/kg, po; format: ADME, organism-based, Cavia porcellus; details: in vivo
How it was run: (§5)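 Single oral dose given to guinea pigs as a 0.5% methylcellulose suspension. Values are mean ± SD, n = 3.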

Cavia porcellus = experiment: Analgesic activity in Dunkin Hartley guinea pig hyperalgesia pain model assessed as inhibition of LPS-induced thermal hyperalgesia at 200 mg/kg, po qd administered 4 hrs prior to LPS stimulation measured after 4.5 hrs by plantar test relative to control; format: functional
How it was run: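 LPS was injected into the guinea pig plantar to induce thermal hyperalgesia, and compound was given orally. Response is expressed as % hyperalgesia, with a saline-injected naive group as 0% and the vehicle-treated LPS group as 100%. Values are mean ± SEM, n = 8 per dose group.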

Cytochrome P450 2D6 = Cytochrome P450 2D6 (Homo sapiens, UniProt P10635); experiment: as §3; format: ADME; details: microsomes, 20 min, 10 µM; how it was run: as §2
[10] = Cmax in Guinea pig at 100 mg/kg, po; format: ADME, organism-based, Cavia porcellus; design: dose 100 mg/kg, route oral; details: in vivo; how it was run: as §5
[11] = target: T4, Prostaglandin E synthase (Homo sapiens); experiment: Inhibition of recombinant human mPGES-1 expressed in CHO cells assessed as reduction in PGE2 formation at 1 uM using PGH2 a substrate preincubated for 10 mins followed by substrate addition measured after 1 min relative to control; format: cell-based; how it was run: as §4

Sequence of Prostaglandin G/H synthase 1 (P23219 whole entry): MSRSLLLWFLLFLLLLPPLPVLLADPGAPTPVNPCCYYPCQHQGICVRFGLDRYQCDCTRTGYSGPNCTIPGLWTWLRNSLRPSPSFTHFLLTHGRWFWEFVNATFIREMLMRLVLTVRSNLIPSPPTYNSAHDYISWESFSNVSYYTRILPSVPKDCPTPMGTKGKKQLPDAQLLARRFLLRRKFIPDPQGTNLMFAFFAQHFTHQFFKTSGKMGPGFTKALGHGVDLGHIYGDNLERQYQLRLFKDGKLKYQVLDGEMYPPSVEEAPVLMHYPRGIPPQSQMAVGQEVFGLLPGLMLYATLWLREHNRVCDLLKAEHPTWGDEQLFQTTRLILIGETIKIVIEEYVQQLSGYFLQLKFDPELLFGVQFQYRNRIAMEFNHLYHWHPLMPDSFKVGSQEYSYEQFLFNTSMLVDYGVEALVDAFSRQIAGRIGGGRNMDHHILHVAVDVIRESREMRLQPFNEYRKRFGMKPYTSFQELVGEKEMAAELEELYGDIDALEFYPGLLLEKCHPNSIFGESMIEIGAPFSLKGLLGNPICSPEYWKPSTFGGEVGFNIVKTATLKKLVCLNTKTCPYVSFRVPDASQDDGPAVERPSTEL
Sequence of Cytochrome P450 2D6 (P10635 whole entry): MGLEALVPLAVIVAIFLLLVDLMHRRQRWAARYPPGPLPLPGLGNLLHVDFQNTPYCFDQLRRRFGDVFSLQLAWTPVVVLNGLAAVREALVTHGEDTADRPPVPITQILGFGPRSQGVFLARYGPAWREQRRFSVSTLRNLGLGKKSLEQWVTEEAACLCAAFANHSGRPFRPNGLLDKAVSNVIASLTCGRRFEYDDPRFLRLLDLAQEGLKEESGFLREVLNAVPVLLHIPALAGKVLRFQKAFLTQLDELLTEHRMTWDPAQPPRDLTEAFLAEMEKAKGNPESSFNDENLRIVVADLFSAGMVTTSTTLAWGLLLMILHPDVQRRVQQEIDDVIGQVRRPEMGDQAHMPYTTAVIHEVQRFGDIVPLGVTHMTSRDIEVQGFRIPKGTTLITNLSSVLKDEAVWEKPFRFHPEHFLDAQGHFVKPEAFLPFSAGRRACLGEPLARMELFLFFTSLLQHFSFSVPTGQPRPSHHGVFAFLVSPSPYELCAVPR
Sequence of CYP2D6 (P10635 whole entry): as above

half-life [1] | concentration at 7 h [2] | inhibition at 20 min, 10 µM (CYP1A2) | IC50 [3] | inhibition (INH) (Cytochrome P450 1A2 [4]) | inhibition at 20 min, 10 µM (CYP2D6) | IC50 (Prostaglandin E synthase) | inhibition [5] | inhibition at 5 min, 1 µM (COX2 [6]) | inhibition at 5 min, 10 µM (COX2 [7]) | inhibition (INH) (Cytochrome P450 1A2 [8]) | Tmax [9] | inhibition (INH) (Cytochrome P450 2D6) | Cmax [10] | inhibition [11] | Compound | inhibition in vivo at 200 mg/kg (Cavia porcellus)
6.77 h | 2.63 nM | 33.9% | 60 nM | Not Active | 26.6% | 839 nM | – | – | – | – | – | – | – | – | CC1(C)Oc2cc(C#Cc3cc(Cl)ccc3F)ccc2-c2[nH]c(-c3c(F)cccc3Cl)nc21 | –
11.2 h | – | – | 6750 nM | Not Active | – | 840 nM | 91.8% | 2.37% | 24.2% | Not Active | 24 h | Not Active | 803 ng/mL | 97.9% | CC1(C)Oc2cc(-c3cccc(OC(F)(F)F)c3)ccc2-c2[nH]c(-c3c(F)cccc3Cl)nc21 | 38%
